The source made the active and inactive calls. No cut-off for these calls is given here.
Columns and labels:
[1] = tested on: Mus musculus; experiment: Anticonvulsant activity in F1 albino mouse assessed as protection against subcutaneous pentylenetetrazole-induced seizures at 100 mg/kg, ip after 0.5 hrs; type: functional, organism-based; parameters: dose 100 mg/kg
Outline: (§1)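 Male albino F-1 mice (18–25 g), groups of 1–5 (rotorod 2–8). Compound given ip as a suspension in 0.5% methylcellulose at 30, 100 and 300 mg/kg. Seizures by maximal electroshock or subcutaneous pentylenetetrazole; neurotoxicity by rotorod. Read at 0.5 and 4 h, with some at 0.25, 1 and 2 h. Value is the minimum active dose, with protected (or toxic)/tested animals.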

[2] = tested on: Mus musculus; experiment: Anticonvulsant activity in F1 albino mouse assessed as protection against subcutaneous pentylenetetrazole-induced seizures at 300 mg/kg, ip after 1 hr; type: functional, organism-based; parameters: dose 300 mg/kg; outline: as §1
[3] = tested on: Rattus norvegicus; experiment: Anticonvulsant activity in Sprague-Dawley albino rat assessed as protection against subcutaneous pentylenetetrazole-induced seizures at 50 mg/kg, po after 2 hrs; type: functional, organism-based; parameters: dose 50 mg/kg
Outline: (§2)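 Male Sprague-Dawley albino rats (100–150 g), groups of 4. Oral suspension in 0.5% methylcellulose/water. Protection assessed by maximal electroshock or subcutaneous pentylenetetrazole; motor impairment by rotorod. Time points 0.25–4 h. Value is protected (or toxic)/tested animals.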

[4] = target: T1, Adenosine receptor A1 (Homo sapiens, UniProt P30542); experiment: Displacement of [3H]CCPA from human recombinant adenosine A1 receptor expressed in CHO cells; type: cell-based
T1 sequence (P30542 whole entry): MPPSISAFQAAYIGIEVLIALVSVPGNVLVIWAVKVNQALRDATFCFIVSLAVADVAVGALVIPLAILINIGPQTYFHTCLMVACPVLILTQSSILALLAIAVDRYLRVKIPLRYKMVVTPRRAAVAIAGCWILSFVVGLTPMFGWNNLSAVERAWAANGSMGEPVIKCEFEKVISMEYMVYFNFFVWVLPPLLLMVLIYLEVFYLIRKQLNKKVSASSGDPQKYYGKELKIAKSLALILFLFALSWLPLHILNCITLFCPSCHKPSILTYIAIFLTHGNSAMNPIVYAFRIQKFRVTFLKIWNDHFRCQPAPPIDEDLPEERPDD

[5] = species on record: Rattus norvegicus; experiment: Selectivity ratio of Ki for adenosine A1 receptor in rat brain cortical membrane to Ki for adenosine A2A receptor in rat brain striatal membrane; type: cell membranes
Outline: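 Ki ratios from radioligand competition binding. Rat A1 used brain cortical membranes and rat A2A used brain striatal membranes. Human A1 and A2A used membranes of CHO cells expressing the receptors. A1 radioligand [³H]CCPA; A2A radioligand [³H]MSX-2. Potent compounds were tested at 6–7 concentrations spanning 3 orders of magnitude.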

[6] = tested on: Rattus norvegicus; experiment: Anticonvulsant activity in Sprague-Dawley albino rat assessed as protection against maximal electroshock-induced seizures at 30 mg/kg, po after 2 hrs; type: functional, organism-based; parameters: dose 30 mg/kg; outline: as §2
[7] = target: T2, Adenosine receptor A3 (Homo sapiens) (UniProt P0DMS8); experiment: Displacement of [3H]PSB-11 from human recombinant adenosine A3 receptor expressed in CHO cells at 10 uM; type: cell-based
T2 sequence (whole entry): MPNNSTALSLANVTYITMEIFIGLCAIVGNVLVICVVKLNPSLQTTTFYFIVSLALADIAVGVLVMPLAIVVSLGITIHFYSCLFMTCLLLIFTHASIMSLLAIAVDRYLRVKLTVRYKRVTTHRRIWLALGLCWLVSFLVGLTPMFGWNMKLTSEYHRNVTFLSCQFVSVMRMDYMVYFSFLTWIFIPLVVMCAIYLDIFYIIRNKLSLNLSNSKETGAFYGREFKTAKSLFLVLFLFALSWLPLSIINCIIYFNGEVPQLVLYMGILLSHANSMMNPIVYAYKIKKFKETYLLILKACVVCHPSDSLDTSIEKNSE
Outline: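 CHO cell membranes expressing the human receptor. Radioligands: A1 [3H]CCPA; A2B [3H]ZM241385 or [3H]PSB-603; A3 [3H]PSB-11. […] Potent compounds run at 6–7 concentrations spanning 3 orders of magnitude; Ki ± SEM.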

[8] = tested on: Rattus norvegicus; experiment: Neurotoxicity in Sprague-Dawley albino rat assessed as minimal motor impairment at 30 mg/kg, po after 0.5 hrs by rotorod test; type: toxicity, organism-based; parameters: dose 30 mg/kg, route oral; settings: in vivo; outline: as §2
[9] = tested on: Mus musculus; experiment: Neurotoxicity in F1 albino mouse assessed as minimal motor impairment at 300 mg/kg, ip after 1 hr by rotorod test; type: toxicity, organism-based; parameters: dose 300 mg/kg, route intraperitoneal; settings: in vivo; outline: as §1
[10] = target: Adenosine receptor A2a (Rattus norvegicus, UniProt P30543); experiment: Displacement of [3H]MSX-2 from adenosine A2A receptor in rat brain striatal membrane; type: cell membranes
[11] = tested on: Rattus norvegicus; experiment: Neurotoxicity in Sprague-Dawley albino rat assessed as minimal motor impairment at 30 mg/kg, po after 4 hrs by rotorod test; type: toxicity, organism-based; parameters: dose 30 mg/kg, route oral; settings: in vivo
Outline: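 Male Sprague-Dawley albino rats (100–150 g), groups of 4, dosed orally with a suspension in 0.5% methylcellulose/water. Neurotoxicity was scored as minimal motor impairment on the rotorod at 0.25, 0.5, 1 and 4 h. Results are reported as animals showing toxicity per animals tested.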

[12] = tested on: Mus musculus; experiment: Anticonvulsant activity in F1 albino mouse assessed as protection against subcutaneous pentylenetetrazole-induced seizures at 300 mg/kg, ip after 4 hrs; type: functional, organism-based; parameters: dose 300 mg/kg; outline: as §1
[13] = target: Adenosine receptor A2a (Homo sapiens, UniProt P29274); experiment: Antagonist activity human recombinant adenosine A2A receptor expressed in CHO cells assessed as inhibition of NECA-mediated [3H]cAMP accumulation after 15 mins by liquid scintillation counting; type: functional, cell-based
Outline: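 Stably transfected CHO cells (human A2A), 200,000 cells/well, washed and preincubated 2 h at 37 °C in HBSS (pH 7.3) with 1 U/ml adenosine deaminase. Ro20-1724 (final 40 µM) added for 15 min. NECA dilutions ± a single test concentration in HBSS with 5% DMSO, in triplicate, for 15 min. Hot-lysis; cAMP quantified by [3H]cAMP competition against a standard curve; three separate experiments.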

[14] = tested on: Mus musculus; experiment: Anticonvulsant activity in F1 albino mouse assessed as protection against subcutaneous pentylenetetrazole-induced seizures at 300 mg/kg, ip after 0.25 hrs; type: functional, organism-based; parameters: dose 300 mg/kg; outline: as §1
[15] = target: T3, Adenosine receptor A3 (Homo sapiens, UniProt P0DMS8); experiment: Displacement of [3H]PSB-11 from human recombinant adenosine A3 receptor expressed in CHO cells; type: cell-based
T3 sequence (P0DMS8 whole entry): T2 sequence (whole entry)

[16] = tested on: Rattus norvegicus; experiment: Anticonvulsant activity in Sprague-Dawley albino rat assessed as protection against maximal electroshock-induced seizures at 30 mg/kg, po after 4 hrs; type: functional, organism-based; parameters: dose 30 mg/kg; outline: as §2
[17] = tested on: Rattus norvegicus; experiment: Neurotoxicity in Sprague-Dawley albino rat assessed as minimal motor impairment at 30 mg/kg, po after 1 hr by rotorod test; type: toxicity, organism-based; parameters: dose 30 mg/kg, route oral; settings: in vivo; outline: as §2
[18] = tested on: Rattus norvegicus; experiment: Anticonvulsant activity in Sprague-Dawley albino rat assessed as protection against subcutaneous pentylenetetrazole-induced seizures at 50 mg/kg, po after 4 hrs; type: functional, organism-based; parameters: dose 50 mg/kg; outline: as §2
[19] = tested on: Mus musculus; experiment: Neurotoxicity in F1 albino mouse assessed as minimal motor impairment at 300 mg/kg, ip after 4 hrs by rotorod test; type: toxicity, organism-based; parameters: dose 300 mg/kg, route intraperitoneal; settings: in vivo; outline: as §1
[20] = tested on: Mus musculus; experiment: Anticonvulsant activity in F1 albino mouse assessed as protection against maximal electroshock-induced seizures at 100 mg/kg, ip after 0.25 hrs; type: functional, organism-based; parameters: dose 100 mg/kg; outline: as §1
[21] = tested on: Rattus norvegicus; experiment: Anticonvulsant activity in Sprague-Dawley albino rat assessed as protection against subcutaneous pentylenetetrazole-induced seizures at 50 mg/kg, po after 0.5 hrs; type: functional, organism-based; parameters: dose 50 mg/kg; outline: as §2
[22] = tested on: Mus musculus; experiment: Neurotoxicity in F1 albino mouse assessed as minimal motor impairment at 300 mg/kg, ip after 0.25 hrs by rotorod test; type: toxicity, organism-based; parameters: dose 300 mg/kg, route intraperitoneal; settings: in vivo; outline: as §1
[23] = tested on: Mus musculus; experiment: Anticonvulsant activity in F1 albino mouse assessed as protection against maximal electroshock-induced seizures at 300 mg/kg, ip after 4 hrs; type: functional, organism-based; parameters: dose 300 mg/kg; outline: as §1

Chain of Adenosine receptor A2a (Rattus norvegicus, UniProt P30543) (P30543 whole entry): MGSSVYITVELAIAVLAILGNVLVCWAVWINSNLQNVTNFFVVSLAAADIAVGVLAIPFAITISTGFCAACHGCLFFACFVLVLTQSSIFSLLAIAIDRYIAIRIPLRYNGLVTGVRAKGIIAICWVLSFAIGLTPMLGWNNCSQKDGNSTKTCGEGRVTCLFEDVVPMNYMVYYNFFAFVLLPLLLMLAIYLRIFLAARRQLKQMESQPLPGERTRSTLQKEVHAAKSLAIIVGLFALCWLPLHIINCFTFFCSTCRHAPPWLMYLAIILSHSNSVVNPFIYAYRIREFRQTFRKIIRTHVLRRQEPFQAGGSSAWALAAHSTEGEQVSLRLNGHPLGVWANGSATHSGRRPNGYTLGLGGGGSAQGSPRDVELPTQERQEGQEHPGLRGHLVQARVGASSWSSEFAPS
Chain of Adenosine receptor A2a (Homo sapiens, UniProt P29274) (P29274 whole entry): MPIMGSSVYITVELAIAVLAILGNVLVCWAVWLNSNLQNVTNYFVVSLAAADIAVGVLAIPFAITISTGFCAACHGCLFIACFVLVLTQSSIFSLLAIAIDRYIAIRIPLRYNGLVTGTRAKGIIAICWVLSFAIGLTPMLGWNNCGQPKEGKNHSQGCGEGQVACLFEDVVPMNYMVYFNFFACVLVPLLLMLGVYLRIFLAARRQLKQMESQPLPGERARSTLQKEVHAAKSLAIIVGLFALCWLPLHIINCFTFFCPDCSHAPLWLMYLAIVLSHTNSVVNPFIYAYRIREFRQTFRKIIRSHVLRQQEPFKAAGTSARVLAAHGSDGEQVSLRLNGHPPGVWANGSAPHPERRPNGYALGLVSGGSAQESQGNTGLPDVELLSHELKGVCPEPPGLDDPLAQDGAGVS

Compound: Cn1c(=O)c2c(nc3n2CCCN3CC2CC2)n(C)c1=O
- Activity [1]: Active
- Activity [2]: inactive
- Activity [3]: inactive
- Ki [4]: 7130 nM
- Ratio Ki [5]: 2
- Activity [6]: inactive
- inhibition [7]: 1%
- Activity [8]: Non-toxic
- Activity [9]: Non-toxic
- Ki [10]: 980 nM
- Activity [11]: Non-toxic
- Activity [12]: inactive
- Kb [13]: 220 nM
- Activity [14]: inactive
- Ki [15]: > 10000 nM
- Activity [16]: inactive
- Activity [17]: Non-toxic
- Activity [18]: inactive
- Activity [19]: Non-toxic
- Activity [20]: Active
- Activity [21]: inactive
- Activity [22]: Non-toxic
- Activity [23]: inactive
